Results taken from BindingDB's records for doi:10.1021/jm00107a020 (Pfizer, 1991).

Molecular target: Aldo-keto reductase family 1 member B1 (Homo sapiens, UniProt P15121)
Experiment: In vitro inhibition of human placental aldose reductase.
In short: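 Human placental aldose reductase, partly purified (placentae homogenized in 0.1 M K phosphate pH 7.0 with 5 mM 2-mercaptoethanol, spun 33000g, peak fractions pooled). Assay in 50 mM K phosphate pH 7.1 with 0.4 M ammonium sulfate, 0.067 mM NADPH, 1.0 mM DL-glyceraldehyde; enzyme set to 4 milliunits; NADPH oxidation at 340 nm, 25 °C, 10 min. IC50 by log linear regression.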

Row | SMILES | IC50 [nM]
1 | CCOC(=O)C1CN(Cc2cccc3ccccc23)C(=O)C1=O (configuration not stated) | 2300
2 | CCOC(=O)C1CN(Cc2ccccc2Cl)C(=O)C1=O (configuration not stated) | 2300
